Results on five compounds are retold here after ChEMBL document CHEMBL2086243, “Spirocyclic nortriterpenoids with NGF-potentiating activity from the fruits of Leonurus heterophyllus” (J Nat Prod, 2012).

The source made the active and inactive calls. The rule behind the calls is not given here.

Data set [1] deals with PC-12. Nature of the data set: Potentiation of NGF-induced neurite outgrowth-promotion in rat PC12 cells assessed as increase in neurite length at 1 uM incubated for 4 days in presence of 0.5 ng/mL NGF (reference value: 21.1 micrometer). The data set is classed as functional.
For data set [2], the system named is PC-12. Nature of the data set: Potentiation of NGF-induced neurite outgrowth-promotion in rat PC12 cells at 1 to 30 uM incubated for 4 days in presence of 0.5 ng/mL NGF. In kind it is functional, cell-based.
The test system of data set [3] is PC-12. Nature of the data set: Potentiation of NGF-induced neurite outgrowth-promotion in rat PC12 cells assessed as increase in neurite length at 30 uM incubated for 4 days in presence of 0.5 ng/mL NGF (reference value: 21.1 micrometer). In kind it is functional.
In data set [4] the test system is PC-12. Nature of the data set: Effect on cell morphology in rat PC12 cells at 1 to 30 uM incubated for 4 days in absence of NGF. In kind it is functional, cell-based. A digest of the protocol:
(§1)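 PC12 cells seeded at 8 × 10^3 cells/cm2 in DMEM + 10% HS, 5% FBS, penicillin/streptomycin, 37 °C, 5% CO2, 24 h. Medium then switched to DMEM + 2% HS, 1% FBS and test samples added without NGF. After 4 days, cells fixed in 4% paraformaldehyde−PBS, stained with methylene blue, and morphology examined by phase-contrast microscopy. Triplicate wells.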

Data set [5] has as its system PC-12. Nature of the data set: Potentiation of NGF-induced neurite outgrowth-promotion in rat PC12 cells assessed as increase in neurite length at 10 uM incubated for 4 days in presence of 0.5 ng/mL NGF (reference value: 21.1 micrometer). In kind it is functional.
Data set [6] relates to PC-12. Nature of the data set: Potentiation of NGF-induced neurite outgrowth-promotion in rat PC12 cells assessed as increase in neurite length at 1 to 30 uM incubated for 4 days in presence of 0.5 ng/mL NGF (reference value: 21.1 micrometer). In kind it is functional, cell-based.
Data set [7] deals with PC-12. Nature of the data set: Toxicity in NGF-stimulated rat PC12 cells at > 30 uM incubated for 4 days in presence of 0.5 ng/mL NGF. In kind it is cell-based. The conditions noted are these: pc-12, 96 h. A digest of the protocol: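 PC12 cells grown 24 h in DMEM + 10% HS/5% FBS, then exposed for 4 days to test samples with 0.5 ng/mL NGF in DMEM + 2% HS/1% FBS. After fixing in 4% paraformaldehyde−PBS and methylene blue staining, cells were examined under phase-contrast microscopy.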

Data set [8] relates to PC-12. Nature of the data set: Potentiation of NGF-induced neurite outgrowth-promotion in rat PC12 cells at 1 uM incubated for 4 days in presence of 0.5 ng/mL NGF. The data set is classed as functional, cell-based.
Data set [9] concerns PC-12. Nature of the data set: Effect on cell morphology in rat PC12 cells at 1 to 10 uM incubated for 4 days in absence of NGF. The data set is classed as functional, cell-based. A digest of the protocol:
as §1

Data set [10] concerns PC-12. Nature of the data set: Potentiation of NGF-induced neurite outgrowth-promotion in rat PC12 cells at 10 uM incubated for 4 days in presence of 0.5 ng/mL NGF. The data set is classed as functional, cell-based.

Regarding `COc1cc(/C=C\C(=O)O[C@H]2[C@H](O)C[C@@]3(C)[C@@H](CC[C@]4(C)[C@@H]3CC=C3[C@@H](O)[C@@]5(CCC(C)(C)C5)CC[C@]34C)[C@]2(C)CO)ccc1O` (relative stereo), the Activity in the data set on PC-12 [1] is 32.1 um; in the data set on PC-12 [2], “Dose-dependent effect”; in the data set on PC-12 [3] it was 55.1 um; with PC-12 [5], 42 um; in the data set with PC-12 [6] it was “Dose-dependent effect”. Also, the result in the data set on PC-12 [4] was inactive.

In the case of `CC1(C)CC[C@]2(CC[C@]3(C)C(=CC[C@@H]4[C@@]5(C)C[C@@H](O)[C@H](O)[C@@](C)(CO)[C@@H]5CC[C@]43C)[C@H]2O)C1`, the Activity entry in the data set on PC-12 [7] was “Toxic”; in the data set with PC-12 [1] it was 22.9 um; in the data set with PC-12 [5], 33.1 um; in the data set with PC-12 [6], “Dose-dependent effect”. Also, the outcome in the data set on PC-12 [8] and in the data set on PC-12 [10] was Active. Moreover, the result in the data set on PC-12 [9] was inactive.

As to `COc1cc(/C=C/C(=O)O[C@H]2[C@H](O)C[C@@]3(C)[C@@H](CC[C@]4(C)[C@@H]3CC=C3[C@@H](O)[C@@]5(CCC(C)(C)C5)CC[C@]34C)[C@]2(C)CO)ccc1O` (relative stereo), the Activity with PC-12 [1] is 32.1 um; with PC-12 [2], “Dose-dependent effect”; with PC-12 [3], 55.1 um; in the data set with PC-12 [5], 42 um; in the data set with PC-12 [6], “Dose-dependent effect”. The outcome in the data set with PC-12 [4] was inactive.

As to `CC1(C)CC[C@]2(CC[C@]3(C)C(=CC[C@@H]4[C@@]5(C)C[C@@H](O)[C@H](OC(=O)/C=C/c6ccc(O)cc6)[C@@](C)(CO)[C@@H]5CC[C@]43C)[C@H]2O)C1` (relative stereo), the Activity was 27.6 um in the data set on PC-12 [1]; “Dose-dependent effect” with PC-12 [2]; 41.9 um in the data set on PC-12 [3]; 33.5 um in the data set on PC-12 [5]; “Dose-dependent effect” with PC-12 [6]. Moreover, the outcome with PC-12 [4] was inactive.

With `CC1(C)CC[C@]2(CC[C@]3(C)C(=CC[C@@H]4[C@@]5(C)C[C@@H](O)[C@H](OC(=O)/C=C\c6ccc(O)cc6)[C@@](C)(CO)[C@@H]5CC[C@]43C)[C@H]2O)C1` (relative stereo), the Activity in the data set on PC-12 [1] is 27.6 um; in the data set on PC-12 [2], “Dose-dependent effect”; in the data set on PC-12 [3] it was 41.9 um; in the data set with PC-12 [5], 33.5 um; in the data set with PC-12 [6], “Dose-dependent effect”. For the same compound, in the data set on PC-12 [4], the result was inactive.
